32 molecules from ChEMBL document CHEMBL4196125, “Identification of N-Benzyl 3,5-Dinitrobenzamides Derived from PBTZ169 as Antitubercular Agents” (ACS Med Chem Lett, 2018) can be followed below.

Data set [1] relates to Mycobacterium tuberculosis. Kind of data set: Antitubercular activity against drug-sensitive Mycobacterium tuberculosis H37Rv ATCC 27294 measured after 7 days by microplate alamar blue assay. The format is functional. The following applies: for MIC90: H37Rv ATCC 27294, 168 h. A digest of the protocol: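 Microplate Alamar Blue Assay against strain H37Rv ATCC27294. MIC is the lowest concentration giving more than 90% reduction in fluorescence relative to the mean of replicate bacterium-only controls.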
On the technique in general: Resazurin is reduced to fluorescent resorufin, in cell work by metabolically active cells.

A short description of data set [2]: Cmax in mouse at 50 mg/kg, po administered as single dose. The format is ADME, organism-based. Details: dose 50 mg/kg, route oral. As to conditions: in vivo. A digest of the protocol: (§1)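 Mice (n = 3) received one oral 50 mg/kg dose; plasma levels were followed to derive T1/2 (h), Tmax (h), Cmax (ng/mL) and AUC0-∞ (h·ng/mL).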
A further data set has as its system Mus musculus. Nature of the data set: Acute toxicity in mouse assessed as survival at 500 mg/kg, po administered as single dose measured for 7 days. The format is organism-based. As to conditions: in vivo, 168 h.
A short description of data set [3]: Tmax in mouse at 50 mg/kg, po administered as single dose. The format is ADME, organism-based. As to conditions: in vivo. In short, it runs like this:
as §1

A short description of data set [4]: AUC (0 to infinity) in mouse at 50 mg/kg, po administered as single dose. The format is ADME, organism-based. On the set-up: dose 50 mg/kg, route oral, time infinity. The following applies: in vivo. In short, it runs like this: as §1
Data set [5] is described as follows: Half life in mouse at 50 mg/kg, po administered as single dose. The format is ADME, organism-based. As to conditions: in vivo. A digest of the protocol:
as §1

In brackets after ≈: the same amount, converted by molar mass. Activity calls are given as the source filed them. The calls are words filed in the database; no cut-off is given here.

As usually defined, the MIC90 is the lowest concentration that inhibits either 90% of growth or 90% of the strains tested, depending on the study. Lower therefore signals greater potency. In turn, `O=C(NCc1ccc(N2CCN(c3ccc(F)cc3)CC2)cc1)c1cc([N+](=O)[O-])cc(C(F)(F)F)c1` showed an MIC90 in data set [1] of 0.5 µg/mL (≈ 0.995 µM). Turning to `O=C(NCc1ccc(N2CCC(Oc3ccc(OC(F)(F)F)cc3)CC2)cc1)c1cc([N+](=O)[O-])cc(C(F)(F)F)c1`, the MIC90 in data set [1] amounted to 2 µg/mL (≈ 3.43 µM). As for `O=C(NCc1ccc(N2CCN(c3ccccn3)CC2)cc1)c1cc([N+](=O)[O-])cc(C(F)(F)F)c1`, the MIC90 in data set [1] was determined as 1 µg/mL (≈ 2.06 µM). `CC(C)N1CCN(c2ccc(CNC(=O)c3cc([N+](=O)[O-])cc([N+](=O)[O-])c3)cc2)CC1`: the MIC90 in data set [1] was found to be 4 µg/mL (≈ 9.36 µM).

As for `O=C(NCc1ccc(N2CCOCC2)cc1)c1cc([N+](=O)[O-])cc(C(F)(F)F)c1`, in data set [1], the MIC90 was greater than 8 µg/mL. Same read-out and setting: the value for `COc1ccc(OCCNC(=O)c2cc([N+](=O)[O-])cc(C(F)(F)F)c2)cc1` was 1 µg/mL (≈ 2.6 µM); that for `CN1CCN(c2ccc(CNC(=O)c3cc([N+](=O)[O-])cc([N+](=O)[O-])c3)cc2)CC1` was 4 µg/mL (≈ 10 µM).

The molecule `O=C(NCc1ccc(N2CCSCC2)cc1)c1cc([N+](=O)[O-])cc(C(F)(F)F)c1` registered an MIC90 in data set [1] of 0.125 µg/mL (≈ 0.294 µM).

In general, Cmax refers to the maximum level reached in the sampled fluid or tissue. As usually defined, the Tmax is the time at which the peak concentration occurs. Usually AUC(0-inf) stands for total exposure, with the tail of the curve extrapolated. Usually half-life stands for how long it takes for the measured level to halve. Low readings indicate rapid decline, high ones slow decline. With `O=C(NCc1ccc(N2CCN(c3ccc(F)cc3)CC2)cc1)c1cc([N+](=O)[O-])cc([N+](=O)[O-])c1`, the highest level in data set [2] (Cmax) was 15 ng/mL. Also, the Activity entry in the data set with Mus musculus is listed as “Non-Toxic”. In data set [1], this molecule gave an MIC90 of 0.0625 µg/mL (≈ 0.13 µM). Further, the Tmax in data set [3] was determined as 1.08 h. The AUC(0-inf) in data set [4] was found to be 219 ng·h/mL. In data set [5], this molecule showed a half-life of 13.6 h. Turning to `O=C(NCc1ccc(N2CC3CCCCC3C2)cc1)c1cc([N+](=O)[O-])cc([N+](=O)[O-])c1` (stereo not drawn), the Activity result in the data set with Mus musculus is “Non-Toxic”. Also, the MIC90 in data set [1] came out at 0.0625 µg/mL (≈ 0.147 µM). In data set [1], `O=C(NCc1ccc(N2CCC(Oc3ccc(OC(F)(F)F)cc3)CC2)cc1)c1cc([N+](=O)[O-])cc([N+](=O)[O-])c1` showed an MIC90 of 0.5 µg/mL (≈ 0.892 µM). For `O=C(NCc1ccc(N2CCN(c3ccccn3)CC2)cc1)c1cc([N+](=O)[O-])cc([N+](=O)[O-])c1`, the MIC90 in data set [1] was found to be 1 µg/mL (≈ 2.16 µM).

Take `O=c1nc(N2CCN(CC3CCCCC3)CC2)sc2c([N+](=O)[O-])cc(C(F)(F)F)cc12` [MACOZINONE]: in data set [1], the MIC90 was found to be 0.0625 µg/mL (≈ 0.137 µM).

Turning to `O=C(NCCNc1ccc([N+](=O)[O-])cc1)c1cc([N+](=O)[O-])cc(C(F)(F)F)c1`, the result in data set [1] was Active. Consider `O=C(NCCN1CCN(CC2CCCCC2)CC1)c1cc([N+](=O)[O-])cc(C(F)(F)F)c1`, for which the MIC90 in data set [1] lay in the range of 0.0781 to 4 µg/mL (≈ 0.177 to 9.04 µM).

On to `O=C(NCc1ccc(N2CCSCC2)cc1)c1cc([N+](=O)[O-])cc([N+](=O)[O-])c1`, for which, in data set [2], the concentration peaked (Cmax) at 19 ng/mL. Further, the Activity entry in the data set on Mus musculus is on record as “Non-Toxic”. In data set [1], this molecule showed an MIC90 of 0.0625 µg/mL (≈ 0.155 µM). The Tmax in data set [3] is 2.75 h. Also, in data set [4], the AUC(0-inf) worked out at 41.1 ng·h/mL. In data set [5], this molecule gave a half-life of 3.3 h. Regarding `O=C(NCCN1CCN(c2ccccc2)CC1)c1cc([N+](=O)[O-])cc(C(F)(F)F)c1`, the result in data set [1] was Active. On to `O=C(NCc1ccc(N2CCCCC2)cc1)c1cc([N+](=O)[O-])cc(C(F)(F)F)c1`, for which the MIC90 in data set [1] was 0.25 µg/mL (≈ 0.614 µM). As to `O=C(NCCNc1ccc(Br)cc1)c1cc([N+](=O)[O-])cc(C(F)(F)F)c1`, the outcome in data set [1] was Active. As for `O=C(NCc1ccc(N2CCN(c3ccncc3)CC2)cc1)c1cc([N+](=O)[O-])cc(C(F)(F)F)c1`, the MIC90 in data set [1] was determined as 8 µg/mL (≈ 16.5 µM). In the case of `NNC(=O)c1ccncc1` [ISONIAZID], the MIC90 in data set [1] was found to be 0.0781 µg/mL (≈ 0.569 µM). Still for that read-out and setting: the value for `O=C(NCc1ccc(N2CCOCC2)cc1)c1cc([N+](=O)[O-])cc([N+](=O)[O-])c1` was greater than 8 µg/mL; that for `O=C(NCc1ccc(N2CCCCC2)cc1)c1cc([N+](=O)[O-])cc([N+](=O)[O-])c1` was 2 µg/mL (≈ 5.2 µM). Turning to `O=C(NCc1ccc(N2CCC(c3ccc(OC(F)(F)F)cc3)CC2)cc1)c1cc([N+](=O)[O-])cc([N+](=O)[O-])c1`, the Cmax in data set [2] is 366 ng/mL. For the same molecule, in the data set with Mus musculus, the Activity entry is given as “Non-Toxic”. The molecule also yielded an MIC90 in data set [1] of 0.0625 µg/mL (≈ 0.115 µM). For the same molecule, the Tmax in data set [3] came out at 0.83 h. Moreover, the AUC(0-inf) in data set [4] was 3260 ng·h/mL. Moreover, in data set [5], the half-life was 5.52 h. The molecule `O=C(NCc1ccc(N2CC3CCCCC3C2)cc1)c1cc([N+](=O)[O-])cc(C(F)(F)F)c1` (stereo not drawn) gave an MIC90 in data set [1] of 0.5 µg/mL (≈ 1.12 µM). As to `O=C(NCc1ccc(N2CCC(C(F)(F)F)CC2)cc1)c1cc([N+](=O)[O-])cc([N+](=O)[O-])c1`, the Cmax in data set [2] was 1720 ng/mL. In addition, the Activity result in the data set on Mus musculus was “Non-Toxic”. For the same molecule, the MIC90 in data set [1] stood at 0.0625 µg/mL (≈ 0.138 µM). The Tmax in data set [3] amounted to 0.92 h. The molecule further had a total exposure AUC(0-inf) in data set [4] of 5600 ng·h/mL. The half-life in data set [5] was 3.63 h.

On to `CN1CCN(c2ccc(CNC(=O)c3cc([N+](=O)[O-])cc(C(F)(F)F)c3)cc2)CC1`, for which, in data set [1], the MIC90 is greater than 8 µg/mL. On to `CO[C@H]1/C=C/O[C@@]2(C)Oc3c(C)c(O)c4c(O)c(c(/C=N/N5CCN(C)CC5)c(O)c4c3C2=O)NC(=O)/C(C)=C\C=C\[C@H](C)[C@H](O)[C@@H](C)[C@@H](O)[C@@H](C)[C@H](OC(C)=O)[C@@H]1C` [RIFAMPIN], for which, in data set [1], the MIC90 worked out at 0.0781 µg/mL (≈ 0.0949 µM).

Consider `O=C(NCc1ccc(N2CCN(c3ccncc3)CC2)cc1)c1cc([N+](=O)[O-])cc([N+](=O)[O-])c1`, for which, in data set [1], the MIC90 is 2 µg/mL (≈ 4.32 µM). `CC(C)N1CCN(c2ccc(CNC(=O)c3cc([N+](=O)[O-])cc(C(F)(F)F)c3)cc2)CC1`: the MIC90 in data set [1] is 8 µg/mL (≈ 17.8 µM). In the case of `O=C(NCc1ccc(N2CCC(C(F)(F)F)CC2)cc1)c1cc([N+](=O)[O-])cc(C(F)(F)F)c1`, the MIC90 in data set [1] is 0.0625 µg/mL (≈ 0.131 µM). `O=C(NCc1ccc(N2CCC(c3ccc(OC(F)(F)F)cc3)CC2)cc1)c1cc([N+](=O)[O-])cc(C(F)(F)F)c1` gave an MIC90 in data set [1] of 0.5 µg/mL (≈ 0.881 µM).
